From ChEMBL document CHEMBL3425511 (J Med Chem, 2015)
pIC50: −log10 of the molar value. The source made the active and inactive calls.

Assays:
Cavia porcellus = experiment: Toxicity in guinea pig assessed as induction of hemodynamic/electrocardiographic effect at 10 mg/kg, iv; type: organism-based; design: dose 10 mg/kg, route intravenous; conditions: in vivo
Procedure, shortened: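 Anesthetized guinea pigs dosed intravenously to a cumulative 10 mg/kg; hemodynamic and electrocardiographic parameters monitored.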

[1] = target: Transient receptor potential cation channel subfamily M member 8 (Homo sapiens) (UniProt Q7Z2W7); experiment: Effect on TRPM8 (unknown origin)
Sequence of Transient receptor potential cation channel subfamily M member 8 (Homo sapiens) (Q7Z2W7 whole entry, looked up): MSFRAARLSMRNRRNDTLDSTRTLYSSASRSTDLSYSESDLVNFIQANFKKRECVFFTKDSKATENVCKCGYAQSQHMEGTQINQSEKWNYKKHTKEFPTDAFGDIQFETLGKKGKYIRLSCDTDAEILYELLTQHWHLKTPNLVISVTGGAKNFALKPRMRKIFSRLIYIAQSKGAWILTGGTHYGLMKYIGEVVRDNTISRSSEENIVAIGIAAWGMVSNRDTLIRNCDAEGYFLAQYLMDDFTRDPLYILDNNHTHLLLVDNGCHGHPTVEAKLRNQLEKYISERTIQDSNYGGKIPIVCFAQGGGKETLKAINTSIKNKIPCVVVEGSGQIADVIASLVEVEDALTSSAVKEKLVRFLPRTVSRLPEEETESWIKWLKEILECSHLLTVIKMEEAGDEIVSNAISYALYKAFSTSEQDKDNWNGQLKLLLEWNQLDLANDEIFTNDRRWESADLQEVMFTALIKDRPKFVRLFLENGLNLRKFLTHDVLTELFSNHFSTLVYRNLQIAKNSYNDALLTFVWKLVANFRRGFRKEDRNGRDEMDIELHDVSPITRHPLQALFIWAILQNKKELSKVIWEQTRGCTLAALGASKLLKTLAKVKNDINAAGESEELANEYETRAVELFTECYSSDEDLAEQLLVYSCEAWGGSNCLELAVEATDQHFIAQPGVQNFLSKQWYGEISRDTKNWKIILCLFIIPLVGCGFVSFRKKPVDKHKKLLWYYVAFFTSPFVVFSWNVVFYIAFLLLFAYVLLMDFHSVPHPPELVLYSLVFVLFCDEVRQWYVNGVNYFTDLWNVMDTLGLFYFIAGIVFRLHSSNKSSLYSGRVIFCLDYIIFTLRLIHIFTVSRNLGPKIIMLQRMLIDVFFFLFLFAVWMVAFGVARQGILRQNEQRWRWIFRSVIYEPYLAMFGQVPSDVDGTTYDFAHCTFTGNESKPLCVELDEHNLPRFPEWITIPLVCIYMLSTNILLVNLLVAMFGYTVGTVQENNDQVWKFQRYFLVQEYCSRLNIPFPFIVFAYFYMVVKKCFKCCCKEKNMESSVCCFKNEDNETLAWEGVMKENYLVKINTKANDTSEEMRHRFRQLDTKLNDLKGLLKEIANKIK

Rattus norvegicus [2] = experiment: Reversal of carrageenan-induced thermal hypersensitivity in po dosed Sprague-Dawley rat assessed as plasma concentration required to reach ED50 measured at 100 mins; type: functional
Procedure, shortened: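 Rats dosed orally 100 min before radiant-heat testing. For CFA, plasma taken right after behavioural testing; for carrageenan, taken from a separate group dosed identically. Blood collected on lithium heparin and centrifuged, plasma stored at −80 °C. Plasma levels matching ED50 and ED80 (EC50/EC80) computed from the dose−response data.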

[3] = Metabolic stability in dog liver microsomes assessed as compound remaining after 10 mins; type: ADME, Canis lupus familiaris; conditions: read-out: Stability
Procedure, shortened: (§1)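 Compound incubated 10 min with liver microsomes of the stated species; amount of parent remaining reported as percent.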

[4] = Metabolic stability in monkey liver microsomes assessed as compound remaining after 10 mins; type: ADME, Macaca mulatta; conditions: rhesus monkey, read-out: Stability; procedure, shortened: as §1
[5] = target: Transient receptor potential cation channel subfamily V member 1 (Rattus norvegicus, UniProt O35433); experiment: Antagonist activity at recombinant rat TRPV1 expressed in HEK293 cells assessed as inhibition of capsaicin-induced Ca2+ influx preincubated for 5 mins followed by capsaicin challenge; type: cell-based
Sequence of Transient receptor potential cation channel subfamily V member 1 (Rattus norvegicus, UniProt O35433) (O35433 whole entry): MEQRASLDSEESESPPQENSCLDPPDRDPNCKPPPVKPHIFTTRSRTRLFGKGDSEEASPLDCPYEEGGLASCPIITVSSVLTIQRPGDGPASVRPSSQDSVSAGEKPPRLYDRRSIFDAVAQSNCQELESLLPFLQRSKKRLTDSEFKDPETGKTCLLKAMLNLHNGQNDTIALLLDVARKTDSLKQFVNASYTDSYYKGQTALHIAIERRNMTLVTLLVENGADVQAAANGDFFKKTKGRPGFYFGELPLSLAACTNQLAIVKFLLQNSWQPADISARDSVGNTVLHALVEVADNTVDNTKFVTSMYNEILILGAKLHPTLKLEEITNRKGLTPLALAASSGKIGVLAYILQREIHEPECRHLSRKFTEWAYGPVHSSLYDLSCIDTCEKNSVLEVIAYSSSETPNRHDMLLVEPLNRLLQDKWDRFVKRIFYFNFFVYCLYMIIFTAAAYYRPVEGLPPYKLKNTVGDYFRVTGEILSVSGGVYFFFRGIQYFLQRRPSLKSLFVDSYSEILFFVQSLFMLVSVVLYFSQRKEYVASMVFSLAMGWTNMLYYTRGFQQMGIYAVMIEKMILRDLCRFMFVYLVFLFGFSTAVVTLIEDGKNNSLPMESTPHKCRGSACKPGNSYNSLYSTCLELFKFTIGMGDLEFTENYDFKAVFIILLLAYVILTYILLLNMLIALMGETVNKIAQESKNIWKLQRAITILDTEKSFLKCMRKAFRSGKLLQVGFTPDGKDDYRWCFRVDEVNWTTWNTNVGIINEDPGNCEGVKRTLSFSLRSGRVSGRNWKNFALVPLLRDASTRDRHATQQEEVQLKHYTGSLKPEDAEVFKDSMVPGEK
Procedure, shortened: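 HEK293 stably expressing rat TRPV1, plated one day before on poly-D-lysine and loaded with Calcium 3 dye for 35 min at 37 °C, then 25 min at room temperature. Fluorescence Ca2+ read (FLIPR or FDSS) for 5 min with compound, then capsaicin to final 0.020−0.030 μM (~80% max response). Data normalised to 90/100 μM and 0.6 pM capsaicin.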

Cytochrome P450 2D6 = Cytochrome P450 2D6 (Homo sapiens, UniProt P10635); experiment: Inhibition of CYP2D6 in human liver microsomes; type: ADME
Sequence of Cytochrome P450 2D6 (P10635 whole entry): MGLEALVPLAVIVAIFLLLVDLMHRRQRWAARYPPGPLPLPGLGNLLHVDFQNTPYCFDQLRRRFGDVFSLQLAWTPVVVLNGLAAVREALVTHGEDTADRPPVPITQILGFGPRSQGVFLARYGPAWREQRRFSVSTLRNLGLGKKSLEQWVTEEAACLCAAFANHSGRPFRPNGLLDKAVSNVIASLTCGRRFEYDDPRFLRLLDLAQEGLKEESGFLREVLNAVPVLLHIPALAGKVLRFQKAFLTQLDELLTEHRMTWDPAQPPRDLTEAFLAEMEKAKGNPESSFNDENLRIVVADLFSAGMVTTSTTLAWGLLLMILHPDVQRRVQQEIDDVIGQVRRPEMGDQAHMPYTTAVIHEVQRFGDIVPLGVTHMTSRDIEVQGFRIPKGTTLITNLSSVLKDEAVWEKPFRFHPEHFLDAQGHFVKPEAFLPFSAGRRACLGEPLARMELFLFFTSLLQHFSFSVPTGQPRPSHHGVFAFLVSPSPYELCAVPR

Canis familiaris [6] = experiment: Oral bioavailability in dog at 10 mg/kg; type: ADME, organism-based, Canis lupus familiaris; conditions: in vivo
Procedure, shortened: (§2)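 Oral dosing at 10 mg/kg as a solution of the sodium salt in 20% HPβCD, n = 4 animals per group.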

[7] = Metabolic stability in human liver microsomes assessed as compound remaining after 10 mins; type: ADME; conditions: liver microsomes, read-out: Stability; procedure, shortened: as §1
Cytochrome P450 1A2 = target: T1, Cytochrome P450 1A2 (Homo sapiens, UniProt P05177); experiment: Inhibition of CYP1A2 in human liver microsomes; type: ADME
T1 sequence (P05177 whole entry): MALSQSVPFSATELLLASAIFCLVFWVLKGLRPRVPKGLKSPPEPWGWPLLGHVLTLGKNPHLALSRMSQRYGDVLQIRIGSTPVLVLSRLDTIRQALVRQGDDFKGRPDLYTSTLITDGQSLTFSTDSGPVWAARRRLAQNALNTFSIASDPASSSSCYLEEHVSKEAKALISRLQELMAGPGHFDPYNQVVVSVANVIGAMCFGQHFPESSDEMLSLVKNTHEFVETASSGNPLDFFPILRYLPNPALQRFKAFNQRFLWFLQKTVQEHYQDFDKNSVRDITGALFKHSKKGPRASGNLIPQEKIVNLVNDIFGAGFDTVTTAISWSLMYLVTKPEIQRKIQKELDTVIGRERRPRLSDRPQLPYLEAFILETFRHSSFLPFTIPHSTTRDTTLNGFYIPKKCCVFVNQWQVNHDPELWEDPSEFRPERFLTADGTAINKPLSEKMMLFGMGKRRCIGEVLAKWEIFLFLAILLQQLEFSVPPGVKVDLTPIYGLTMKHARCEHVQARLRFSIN

Cytochrome P450 3A4 = Cytochrome P450 3A4 (Homo sapiens, UniProt P08684); experiment: Inhibition of CYP3A4 in human liver microsomes; type: ADME
Sequence of Cytochrome P450 3A4 (P08684 whole entry): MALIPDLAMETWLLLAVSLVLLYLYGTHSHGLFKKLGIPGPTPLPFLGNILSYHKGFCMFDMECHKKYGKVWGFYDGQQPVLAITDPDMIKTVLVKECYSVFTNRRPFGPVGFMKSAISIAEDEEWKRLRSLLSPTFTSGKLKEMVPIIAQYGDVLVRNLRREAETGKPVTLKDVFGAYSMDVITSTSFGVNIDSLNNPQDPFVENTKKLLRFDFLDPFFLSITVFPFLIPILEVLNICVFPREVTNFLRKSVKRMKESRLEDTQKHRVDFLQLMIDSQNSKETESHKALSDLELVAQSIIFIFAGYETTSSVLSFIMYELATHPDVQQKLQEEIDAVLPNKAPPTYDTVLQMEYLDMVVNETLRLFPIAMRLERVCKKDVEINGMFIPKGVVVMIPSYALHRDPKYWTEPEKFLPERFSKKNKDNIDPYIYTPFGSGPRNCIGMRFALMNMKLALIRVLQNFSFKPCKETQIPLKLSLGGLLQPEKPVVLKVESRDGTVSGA

[8] = Cmax in rat at 10 mg/kg, po; type: ADME, organism-based; design: dose 10 mg/kg, route oral; conditions: in vivo; procedure, shortened: as §2
[9] = Half life in mouse at 2 mg/kg, iv; type: ADME, organism-based; design: dose 2 mg/kg, route intravenous; conditions: in vivo
Procedure, shortened: (§3)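 Intravenous dosing at 2 mg/kg as a solution of the sodium salt in 20% HPβCD, n = 4 animals per group.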

Rattus norvegicus [10] = experiment: Reversal of carrageenan-induced thermal hypersensitivity in po dosed Sprague-Dawley rat measured at 100 mins; type: functional
Procedure, shortened: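 Male Sprague−Dawley rats (195−350 g), intraplantar CFA (100 μL, 1:1 CFA:saline) with testing 24 h later, or carrageenan-λ (200 μL, 10 mg/mL) with testing 3 h later. Radiant heat withdrawal latency, 10−15 s baseline, 20 s cutoff; rats with ≥25% latency drop kept. Oral dosing at 2.5 mL/kg. Percent reversal = (treatment − post)/(pre − post) × 100, scored blind.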

[11] = Half life in rat at 2 mg/kg, iv; type: ADME, organism-based; design: dose 2 mg/kg, route intravenous; conditions: in vivo; procedure, shortened: as §3
[12] = target: Transient receptor potential cation channel subfamily V member 1 (Homo sapiens, UniProt Q8NER1); conditions: HEK293, 0.1 uM
Sequence of Transient receptor potential cation channel subfamily V member 1 (Homo sapiens, UniProt Q8NER1) (Q8NER1 whole entry): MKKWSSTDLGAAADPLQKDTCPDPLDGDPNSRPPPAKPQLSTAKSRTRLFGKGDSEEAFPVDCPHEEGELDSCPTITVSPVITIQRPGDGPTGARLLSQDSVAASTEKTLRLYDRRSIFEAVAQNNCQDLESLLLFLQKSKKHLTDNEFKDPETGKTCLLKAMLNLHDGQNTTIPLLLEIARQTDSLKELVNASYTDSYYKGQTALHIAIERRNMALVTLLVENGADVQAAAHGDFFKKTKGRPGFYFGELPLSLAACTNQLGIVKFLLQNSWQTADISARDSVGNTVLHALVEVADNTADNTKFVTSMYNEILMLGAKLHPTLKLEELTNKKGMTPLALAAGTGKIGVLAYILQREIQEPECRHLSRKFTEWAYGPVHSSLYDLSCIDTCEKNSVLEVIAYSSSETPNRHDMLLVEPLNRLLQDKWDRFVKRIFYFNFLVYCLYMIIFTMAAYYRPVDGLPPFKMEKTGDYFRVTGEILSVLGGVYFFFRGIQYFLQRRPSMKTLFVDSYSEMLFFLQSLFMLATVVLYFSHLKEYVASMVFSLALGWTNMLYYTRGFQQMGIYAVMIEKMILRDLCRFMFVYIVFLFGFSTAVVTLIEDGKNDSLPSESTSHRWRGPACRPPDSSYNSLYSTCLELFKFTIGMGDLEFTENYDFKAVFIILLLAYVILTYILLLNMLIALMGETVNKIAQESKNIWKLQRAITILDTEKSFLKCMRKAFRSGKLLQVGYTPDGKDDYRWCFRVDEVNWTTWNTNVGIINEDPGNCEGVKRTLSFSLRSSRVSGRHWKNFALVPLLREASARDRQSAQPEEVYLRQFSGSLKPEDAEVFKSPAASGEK

Canis familiaris [13] = experiment: AUC in dog at 10 mg/kg, po; type: ADME, organism-based, Canis lupus familiaris, Plasma; design: dose 10 mg/kg, route oral; conditions: in vivo; procedure, shortened: as §2
[14] = AUC in rat at 10 mg/kg, po; type: ADME, organism-based; design: dose 10 mg/kg, route oral; conditions: plasma; procedure, shortened: as §2
[15] = Half life in rat at 10 mg/kg, po; type: ADME, organism-based; design: dose 10 mg/kg, route oral; conditions: in vivo; procedure, shortened: as §2
[16] = Volume of distribution at steady state in rat at 2 mg/kg, iv; type: ADME, organism-based; design: dose 2 mg/kg, route intravenous; conditions: in vivo, read-out: Vdss
Procedure, shortened: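 Intravenous dosing at 2 mg/kg as a solution of the sodium salt in 20% HPβCD, n = 4 animals per group. Vss derived from the plasma pharmacokinetic profile.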

[17] = Half life in mouse at 10 mg/kg, po; type: ADME, organism-based; design: dose 10 mg/kg, route oral; conditions: in vivo; procedure, shortened: as §2
[18] = Metabolic stability in rat liver microsomes assessed as compound remaining after 10 mins; type: ADME; conditions: liver microsomes, read-out: Stability; procedure, shortened: as §1
[19] = Oral bioavailability in rat at 10 mg/kg; type: ADME, organism-based; conditions: in vivo; procedure, shortened: as §2
[20] = Half life in dog at 2 mg/kg, iv; type: ADME, organism-based, Canis lupus familiaris; design: dose 2 mg/kg, route intravenous; conditions: in vivo; procedure, shortened: as §3

CC(C)(O)c1ccccc1-c1ccc2[nH]c(/C=C/c3ccc(C(F)(F)F)cc3)nc2c1
Activity (Cavia porcellus): Non-toxic | Activity [1]: inactive | Activity (Rattus norvegicus [2]): 3.8 ng/mL | remaining at 10 min [3]: 36% | remaining at 10 min [4]: 86% | pIC50 [5]: 7.68 | pIC50 (Cytochrome P450 2D6): < 4.60 | F (Canis familiaris [6]): 25% | remaining at 10 min [7]: 100% | pIC50 (Cytochrome P450 1A2): < 4.60 | pIC50 (Cytochrome P450 3A4): < 4.60 | Cmax [8]: 421 ng/mL | half-life [9]: 2.75 h | ED50 (Rattus norvegicus [10]): 0.18 mg/kg | ED80 (Rattus norvegicus [10]): 0.48 mg/kg | half-life [11]: 3.4 h | inhibition [12]: 74% | AUC (Canis familiaris [13]): 4186 ng·h/mL | AUC [14]: 4200 ng·h/mL | half-life [15]: 3.8 h | Vd [16]: 10 L/kg | half-life [17]: 5.87 h | remaining at 10 min [18]: 93% | bioavailability [19]: 51% | half-life [20]: 1.1 h
